# The source made the active and inactive calls.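 Rule for the calls, unless noted: active = viability at or below 30% in both replicate assays; inconclusive = viability at or below 30% in just one of the two assays; inactive = the rest.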
# Key:
# [1] = HUVEC growth inhibition – cell-based, human, primary screen (AID 575); settings: HUVEC proliferation, CellTiter-Glo luminescence, 72 h; at 10 µM; stronger effect = lower value;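 note: 100% = median of untreated cell wells with 0.1% DMSO on each plate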
# Procedure, shortened: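 material = primary HUVEC, no more than 12 passages | input = 1250 cells per well | controls = vehicle and MePR control wells | measured by = CTG luminescence | times = 72 h compound incubation | format = collagen-coated 384-well format | read-out = % viability vs DMSO wells | doses = single 10 µM dose, 0.1% DMSO, from 5x medium stock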
# [2] = growth inhibitors of H69AR lung tumor, primary screen, human, duplicate replicates (AID 580;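 active = viability at or under a set limit in both replicates, limit being median viability minus 3 SD, cut at about 48% in these data, passing the limit was not always enough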;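 note: 100% = mean luminescence of untreated wells and 0% = no signal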); settings: H69AR lung tumor cells viability, ATP luminescence, 72 h; at 10 µM; stronger effect = lower value
# [3] = reversal of MRP1-mediated doxorubicin resistance, pilot screen, H69AR cells, doxorubicin co-treatment (AID 601;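 active = viability loss from added drug above about 55%, and viability with drug at most 40%, in both replicates, limit read from the data, passing the limit was not always enough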); settings: CellTiter-Glo, 72 h, at 10 µM; for differential viability (reversal): stronger effect = higher value
# [4] = 384-well plate pilot, post-Golgi transport modulator project, inhibition of yeast transport mutant growth (AID 636; in the data active = inhibition above about 31%); settings: absorbance 615 nm, about 18 h, stronger effect = higher value
# [5] = growth suppression of yeast trafficking mutant, preliminary HTS, modulators of trafficking downstream of Golgi apparatus project, 1536-format plate, OD 615 nm (AID 637; in the data active = inhibition above about 30%); settings: yeast transport mutant growth, absorbance 615 nm, 18 h; stronger effect = higher value
# [6] = H69AR cells + 2 uM doxorubicin, measured here: viability with 2 uM doxorubicin, stronger effect = lower value
# [7] = H69AR cells, compound alone cytotoxicity
Compound,viability [1],viability [2],differential viability (reversal) ([3]; H69AR cells + 2 uM doxorubicin),"viability [3, 6] [%]","viability [3, 7] [%]",inhibition [4],inhibition [5]
CCc1nnc(NC(=O)CSc2nnc(-c3ccoc3C)n2CC(C)C)s1,85.8% (inactive),106% (inactive),12.6% (inactive),93.8,106,-4.67% (inactive),11.3% (inactive)
O=C(O)C1C2CCC(O2)C1C(=O)Nc1cccc(F)c1 (stereo not drawn),80.9% (inactive),90.8% (inactive),10.3% (inactive),80.5,90.8,-4.74% (inactive),3.02% (inactive)
C=Cn1c(N2CCOCC2)nc2c1c(=O)[nH]c(=O)n2C,98.8% (inactive),97.1% (inactive),8.31% (inactive),88.8,97.1,-4.8% (inactive),1.59% (inactive)
CSc1cccc(NC(=O)CN(C)S(=O)(=O)c2ccccc2)c1,74.9% (inactive),95.1% (inactive),15.1% (inactive),80,95.1,-4.93% (inactive),1.27% (inactive)
CCOc1ccccc1OCCn1nnc2ccccc21,101% (inactive),98.7% (inactive),18.4% (inactive),80.3,98.7,-5.73% (inactive),5.24% (inactive)
O=C(O)C1C2CCC(C2)C1C(=O)NCCCn1ccnc1 (stereo not drawn),112% (inactive),90.6% (inactive),6.16% (inactive),84.4,90.6,-7.24% (inactive),-0.79% (inactive)
O=S(=O)(c1ccccc1)N1CCN(C2CCCCCCC2)CC1,100% (inactive),87.5% (inactive),-6.82% (inactive),94.3,87.5,-1.45% (inactive),1.9% (inactive)
O=C(CN(CC1CCCO1)C(=O)CCC(=O)Nc1ccccn1)NCC1CCCO1 (stereo not drawn),103% (inactive),100% (inactive),11.8% (inactive),88.2,100,-7.73% (inactive),-3.97% (inactive)
COc1ccc(OC(C)C(=O)N2CCN(c3ccccn3)CC2)cc1 (stereo not drawn),106% (inactive),94.4% (inactive),5.04% (inactive),89.3,94.4,-3.95% (inactive),-0.32% (inactive)
Cc1nc2ccccc2c(=O)n1NC(=O)c1ccc(F)cc1Cl,103% (inactive),94.2% (inactive),-4.19% (inactive),98.4,94.2,-4.34% (inactive),2.22% (inactive)
COc1cccc2cc(C(=O)n3ccc(C)n3)c(=O)oc12,111% (inactive),93.4% (inactive),2.8% (inactive),90.6,93.4,-3.29% (inactive),7.14% (inactive)
CN(C)S(=O)(=O)Nc1ccccc1C(N)=O,90.8% (inactive),98.4% (inactive),13.8% (inactive),84.6,98.4,-6% (inactive),0.63% (inactive)
COc1cccc(-c2noc(CCC(=O)NC3CCCCC3)n2)c1,91.5% (inactive),97.6% (inactive),0.295% (inactive),97.3,97.6,-2.63% (inactive),-5.4% (inactive)
COc1ccc(CCNc2oc(Cc3cccc4ccccc34)nc2C#N)cc1OC,68.8% (inactive),73.1% (inactive),-7.3% (inactive),80.4,73.1,-5.07% (inactive),1.9% (inactive)
CC(=O)Nc1ccc(NC(=O)c2ccccc2F)cc1,110% (inactive),108% (inactive),16.1% (inactive),92.2,108,-1.82% (inactive),-4.13% (inactive)
COc1ccc(C2C(C(C)=O)=C(C)N=c3s/c(=C\c4ccc5c(c4)OCO5)c(=O)n32)c(OC)c1 (stereo not drawn),77.2% (inactive),99.7% (inactive),-2.84% (inactive),103,99.7,-2.08% (inactive),-4.76% (inactive)
O=C(O)C1CC(=O)N(c2ccc(OCc3c(F)cccc3Cl)cc2)C1 (stereo not drawn),105% (inactive),105% (inactive),4.8% (inactive),101,105,-0.52% (inactive),-1.9% (inactive)
O=C(CSc1nnc(-c2ccccc2)o1)N1CCc2ccccc2C1,85.3% (inactive),93.1% (inactive),0.04% (inactive),93.1,93.1,-4.53% (inactive),-5.24% (inactive)
O=C(C1CCN(S(=O)(=O)c2ccc(-n3cnnn3)cc2)CC1)N1CCN(c2ccccc2)CC1,103% (inactive),94.5% (inactive),2.88% (inactive),91.6,94.5,-1.43% (inactive),0.48% (inactive)
